The text below walks through data of ChEMBL document CHEMBL3779825, “Design, Synthesis, and Structural Optimization of Lycorine-Derived Phenanthridine Derivatives as Wnt/β-Catenin Signaling Pathway Agonists” (J Nat Prod, 2016).

Molecules are shown by their SMILES. Active and inactive are the calls of the source. The calls are words filed in the database; no cut-off is given here.

Holding throughout (type): cell-based
The nature of experiment [1]: Activation of Wnt/beta-catenin signaling pathway in HEK293T cells in presence of Wnt3a-conditioned medium incubated for 6 hrs by luciferase reporter gene assay. Conditions: Homo sapiens; HEK-293T. In short, it runs like this:
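HEK293T cells were grown in DMEM with 10% heat-inactivated FBS at 37 °C in 5% CO2. Cells were seeded in 24-well plates and lipofected with 250 ng total plasmid per well: 20 ng TOPFlash, 25 ng EGFP-C1, and LacZ plasmid as filler. Luciferase luminescence was normalized to lysate GFP fluorescence. The value reported is the concentration doubling Wnt activation.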

A short description of experiment [2]: Activation of Wnt/beta-catenin signaling pathway in HEK293T cells assessed as increase in Axin-2 expression at 5 to 20 uM in presence of Wnt3a-conditioned medium incubated for 6 hrs by quantitative real time PCR analysis. Conditions: Homo sapiens, HEK-293T. In short, it runs like this:
(§1)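 HEK293T cells were grown in DMEM with 10% (v/v) heat-inactivated FBS at 37 °C in 5% CO2/95% air. Cells were exposed to compound together with control medium or Wnt3a-conditioned medium for 6 h.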
On the technique in general: Quantitative PCR measures a nucleic acid by following its amplification.

Experiment [3] is described as follows: Activation of Wnt/beta-catenin signaling pathway in HEK293T cells assessed as increase in NKD1 expression at 5 to 20 uM in presence of Wnt3a-conditioned medium incubated for 6 hrs by quantitative real time PCR analysis. The settings on record: Homo sapiens, HEK-293T. In outline: as §1
The nature of experiment [4]: Activation of Wnt/beta-catenin signaling pathway in HEK293T cells preincubated for 1 hr followed by Wnt3a stimulation and subsequent addition of compound measured after 6 hrs by luciferase reporter gene assay. The settings on record: Homo sapiens; HEK-293T. (In general: A reporter such as luciferase makes a cellular process visible.)

For `CCc1cccc2c1N(C)Cc1cc(OCc3cc4cc(Cl)ccc4s3)c(OCc3cc4cc(Cl)ccc4s3)cc1-2`, the CD result in experiment [1] is “inactive”. Moreover, the outcome in experiment [2] and in experiment [3] was inactive.

For `CCc1cccc2c1N(C)Cc1cc(OCc3cn(CCN)nn3)c(OCc3cn(CCN)nn3)cc1-2`, the CD in experiment [1] came to 1.25 µM. Also, the result in experiment [2] and in experiment [3] was Active.

For `CCc1cccc2c1N(C)Cc1cc(OCc3ccc(-c4ccccc4C(=O)OC)cc3)c(OCc3ccc(-c4ccccc4C(=O)OC)cc3)cc1-2`, in experiment [1], the CD result is “inactive”. Also, the result in experiment [2] and in experiment [3] was inactive.

Take `C=Cc1cccc2c1N(C)Cc1cc(OCC)c(OCC)cc1-2`: the CD result in experiment [1] is “inactive”.

Consider `CCc1cccc2c1N(C)Cc1cc(OCc3cc(C)nn3C)c(OCc3cc(C)nn3C)cc1-2`, for which the CD entry in experiment [1] is “inactive”.

For `NCCn1cc(COc2ccccc2OCc2cn(CCN)nn2)nn1`, in experiment [1], the outcome was Active.

Regarding `CCc1cccc2c1N(C)Cc1cc(O)c(O)cc1-2`, the CD in experiment [1] was 5 µM.

Consider `CCc1cccc2c1N(C)Cc1cc(OCc3cn(CCNC(C)=O)nn3)c(OCc3cn(CCNC(C)=O)nn3)cc1-2`, for which the CD in experiment [1] was found to be 2.5 µM. For the same compound, the outcome in experiment [2] and in experiment [3] was Active.

Turning to `NCCn1cc(COc2cccc(OCc3cn(CCN)nn3)c2)nn1`, in experiment [1], the result was Active.

On to `O=C1N[C@H]2[C@H](CS[C@H]2CCCCC(=O)ON2C(=O)CCC2=O)N1`, for which the outcome in experiment [1] was inactive.

In the case of `CCc1cccc2c1N(C)Cc1cc(OCc3cc(OC)cc(OC)c3)c(OCc3cc(OC)cc(OC)c3)cc1-2`, in experiment [1], the CD result was “inactive”.

As to `CCc1cccc2c1N(C)Cc1cc(OC)c(OC)cc1-2`, the CD in experiment [1] amounted to 2.5 µM.

As for `O=C(O)CCCC[C@@H]1SC[C@@H]2NC(=O)N[C@@H]21`, in experiment [1], the outcome was inactive.

As for `[N-]=[N+]=NCCNC(=O)CCCC[C@@H]1SC[C@@H]2NC(=O)N[C@@H]21`, in experiment [1], the result was inactive.

As to `CCc1cccc2c1N(C)Cc1cc(OCc3ccc(-n4cccn4)cn3)c(OCc3ccc(-n4cccn4)cn3)cc1-2`, the CD entry in experiment [1] was “inactive”.

Regarding `CCc1cccc2c1N(C)Cc1cc3c(cc1-2)OCO3`, the CD in experiment [1] is 5 µM.

For the compound `CCc1cccc2c1N(C)Cc1cc(OCc3cn(CCNC(=O)CCCC[C@@H]4SC[C@@H]5NC(=O)N[C@@H]54)nn3)c(OCc3cn(CCNC(=O)CCCC[C@@H]4SC[C@@H]5NC(=O)N[C@@H]54)nn3)cc1-2`, the CD in experiment [4] came out at 0.325 µM.

Regarding `C=Cc1cccc2c1N(C)Cc1cc(O)c(O)cc1-2`, in experiment [1], the CD came out at 10 µM.

As to `C#CCOc1cc2c(cc1OCC#C)-c1cccc(CC)c1N(C)C2`, the CD in experiment [1] came out at 5 µM.

Regarding `CCc1cccc2c1N(C)Cc1cc(OCc3cc(C)n(C)n3)c(OCc3cc(C)n(C)n3)cc1-2`, the CD entry in experiment [1] is “inactive”.

As for `CCOc1cc2c(cc1OCC)-c1cccc(CC)c1N(C)C2`, the CD in experiment [1] came out at 5 µM.

Regarding `C=Cc1cccc2c1N(C)Cc1cc3c(cc1-2)OCO3`, the CD entry in experiment [1] is “inactive”.
